Assay outcomes as filed in PubChem.
NPY Y1 blocker = blocks the human neuropeptide Y Y1 receptor; AID 1040; hit rate 1% among 200,000; HEK293-CNG Y1 cells, membrane potential fluorescence; NPY at EC95, then isoproterenol; inhibition, % at 3.6 µM; P25929;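 active = inhibition above the campaign mean inhibition of all tested compounds plus 3 SD, cut at about 20% in these data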;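 also: 0% = DMSO wells given NPY plus isoproterenol and 100% = isoproterenol alone without NPY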
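Assay system: HEK293 Y1/CNG channel cell line; Doses: single compound dose of 3.6 µM, 0.4% DMSO; Timing: dye 3 h, compound 60 min room temperature, stimulation 45 min; Technique: Membrane-potential fluorescent dye readout; Measure: % inhibition of NPY effect.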
NPY2 pot ag = potentiates or activates human NPY-Y2 receptor; P49146; cells expressing NPY-Y2, potentiator/agonist read-out; activation, % at 3.6 µM; hit rate 0.45% among 220,000; in the data active = activation above about 27%;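 also: cells stimulated with NPY near EC25 plus isoproterenol at EC100; 0% = vehicle plus submaximal agonist and 100% = vehicle plus saturating agonist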
Target sequence (P49146 whole entry, looked up): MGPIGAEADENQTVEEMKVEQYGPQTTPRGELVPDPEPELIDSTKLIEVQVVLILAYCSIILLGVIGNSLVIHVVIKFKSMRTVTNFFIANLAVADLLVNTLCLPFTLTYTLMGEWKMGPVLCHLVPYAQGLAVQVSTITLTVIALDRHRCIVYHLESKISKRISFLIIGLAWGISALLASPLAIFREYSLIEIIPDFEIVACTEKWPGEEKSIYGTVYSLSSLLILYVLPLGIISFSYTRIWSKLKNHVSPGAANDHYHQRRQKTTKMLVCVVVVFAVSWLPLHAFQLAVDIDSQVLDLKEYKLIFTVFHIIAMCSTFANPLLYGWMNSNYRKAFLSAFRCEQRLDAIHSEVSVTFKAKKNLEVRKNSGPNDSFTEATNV
NPY-Y1 PAM-ag = potentiators or agonists of human neuropeptide Y receptor Y1 | P25929 | NPY-Y1 expressing cells, potentiator/agonist activation | activation, % at 3.6 µM | hit rate 0.37% among 220,000; in the data active = activation above about 33%, passing the limit was not always enough;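 also: cells stimulated with NPY at EC10 then isoproterenol at EC100; 0% = low agonist plus stimulus and 100% = saturating agonist plus stimulus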
NPY-Y2 antag = blocks the human neuropeptide Y Y2 receptor | P49146 | NPY-Y2 expressing cells, antagonist mode | inhibition, % at 2.7 µM | hit rate 0.99% among 140,000 | AID 793; in the data active = inhibition above about 17%;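 also: 0% = vehicle with agonist challenge and 100% = reference antagonist with challenge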
NPY-Y2 pot conf = confirmation of human NPY-Y2 receptor potentiators or agonists; AID 1539; shares compounds with NPY2 pot ag; cell-based NPY-Y2 potentiator/agonist assay; hit rate 20% among 450; activation, % at 3.6 µM; in the data active = activation above about 33%
NPY-Y1 counter = counter-screen for NPY-Y2 potentiators or agonists: NPY-Y1 potentiators or agonists. hit rate 20% among 450. Y1 HEK293-CNG cells, membrane potential fluorescence. shares compounds with NPY2 pot ag. activation, % at 3.6 µM; in the data active = activation above about 45%;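 also: cells stimulated with submaximal NPY then isoproterenol with phosphodiesterase inhibitor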
NPY-Y1 agonist 2 = human NPY-Y1 agonism as NPY-Y2 potentiator counter-screen; AID 1702; HEK293 Y1-CNGC, membrane potential fluorescence; shares compounds with NPY2 pot ag; activation, % at 3.6 µM; hit rate 37% among 450;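 active = activation above the mean of DMSO-only control wells plus 3 SD, cut at about 18% in these data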;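 also: cells stimulated with 1 µM isoproterenol plus the PDE inhibitor Ro 20-1724; 0% = isoproterenol with DMSO and no NPY and 100% = 40 nM NPY; Y1 agonists lower the membrane potential dye signal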
CNGC inhibitor = counter-screen for NPY-Y2 potentiators: inhibitors of CNG channel activity. inhibition, % at 3.6 µM. hit rate 32% among 450. AID 1703. shares compounds with NPY2 pot ag. HEK293-CNG parental, isoproterenol cAMP, membrane potential fluorescence;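 active = inhibition above the control-well mean plus 3 SD of those wells, cut at about 22% in these data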;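 also: 0% = DMSO with isoproterenol and 100% = DMSO without isoproterenol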
NPY-Y2 ag 2 = counter-screen for NPY-Y2 potentiators: agonists of human NPY-Y2; activation, % at 3.6 µM; HEK293 Y2/CNGC cells, membrane potential fluorescence, agonist mode; shares compounds with NPY2 pot ag; hit rate 56% among 450;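 active = activation above the mean of solvent-only control wells plus 3 SD, cut at about 10% in these data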;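 also: cells stimulated by isoproterenol with no NPY added so direct agonism is tested; 0% = DMSO with isoproterenol alone and 100% = NPY at EC100 plus isoproterenol; agonism lowers probe fluorescence through less cAMP and CNG channel opening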
* = called active by the depositor; nt = no result shown. In the library only some 1.8% were active in any assay of this set; here they are far more common.

SMILES	NPY Y1 blocker	NPY2 pot ag	NPY-Y1 PAM-ag	NPY-Y2 antag	NPY-Y2 pot conf	NPY-Y1 counter	NPY-Y1 agonist 2	CNGC inhibitor	NPY-Y2 ag 2
O=C(c1cccc([N+](=O)[O-])c1)c1cc2ccccc2o1	3	-5	-3	5	nt	nt	nt	nt	nt
Nc1[nH]nc2c1NN(c1ccc(Cl)cc1Cl)N2	-4	32*	37	-6	27	29	17	24*	21*
Cc1ccc(CNC(=O)c2cc(C)nn2-c2ccccc2)cc1	nt	-5	6	nt	nt	nt	nt	nt	nt
COc1ccc(NC(=S)N/N=C/c2cccn2Cc2ccc(F)cc2)cc1	2	42*	20	nt	17	7	-2	2	5
Cc1sc(-c2ccccn2)nc1OC(=O)c1ccc(Cl)c(Cl)c1	5	3	-2	5	nt	nt	nt	nt	nt
COC(=O)c1cc2c(ccn2-c2ccc(F)cc2)n1Cc1cccc(OC)c1	1	17	7	6	nt	nt	nt	nt	nt
COc1ccc(CN(C(=O)Cc2cccs2)C(C(=O)NC2CCCC2)c2ccncc2)cc1 (stereo unspecified)	-1	0	15	0	nt	nt	nt	nt	nt
O=C(CSc1nnc(COc2ccccc2)o1)N1CCN(c2ccccc2)CC1	4	0	-2	2	nt	nt	nt	nt	nt
CCOC(=O)c1[nH]c2ccc(F)cc2c1NC(=O)CN1CCN(C/C=C/c2ccccc2)CC1	-2	38*	29	-1	67*	90*	68*	71*	53*
Cc1ccc(NC(=O)c2ccccc2NS(=O)(=O)c2ccc(Cl)s2)cc1	-3	43*	21	8	-16	-60	-45	-22	-17
O=C(N/N=C/c1ccc(OC(F)F)cc1)c1cccc(S(=O)(=O)N2CCOCC2)c1	0	57*	10	nt	1	-3	3	3	10*
COc1ccc(-c2nnc3sc(CCN4C(=O)c5ccccc5C4=O)nn23)cc1	9	-7	7	4	nt	nt	nt	nt	nt
O=C(Nc1ccc(Br)cc1)C1CCCN1S(=O)(=O)c1cccs1 (stereo unspecified)	-3	2	-8	4	nt	nt	nt	nt	nt
Cc1cc(C[n+]2cc(Cl)ccc2N)c2ncccc2c1	nt	-21	9	nt	nt	nt	nt	nt	nt
CCOc1ccc(S(=O)(=O)Nc2cccnc2)cc1	4	0	8	1	nt	nt	nt	nt	nt
Cc1c(C(C)C)c(=O)n(-c2ccc(S(=O)(=O)NCc3ccccc3)cc2)n1C	-1	35*	-23	nt	2	-40	-28	-9	1
O=C(CNc1ccc(F)cc1)N/N=C1\CCCc2ccccc21	-3	-7	4	nt	nt	nt	nt	nt	nt
CCCc1[nH]nc2c1C(c1cn[nH]c1-c1ccc(F)cc1)C(C#N)=C(N)O2 (stereo unspecified)	3	2	-3	2	nt	nt	nt	nt	nt
CCOc1ccc(Oc2ccccc2NC(=O)CCNC(C)=O)cc1	1	4	5	nt	nt	nt	nt	nt	nt
Cc1cccc2sc(N(CCN(C)C)C(=O)/C=C/c3cccs3)nc12	10	53*	12	1	91*	112*	97*	86*	100*
Cc1ccc(NS(=O)(=O)c2ccc(C(=O)N3CCN(c4ncccn4)CC3)cc2)cc1	-1	35*	8	nt	-5	-19	-20	-10	-13
CCOC(=O)c1c(C)n(C)c2ccc(O)c(CN3CCN(C)CC3)c12	5	-2	-13	4	nt	nt	nt	nt	nt
